From ChEMBL document CHEMBL1138302, “Diaryl dihydropyrazole-3-carboxamides with significant in vivo antiobesity activity related to CB1 receptor antagonism: synthesis, biological evaluation, and molecular modeling in the homology model” (J Med Chem, 2007) come the findings set out here.

The AUC(0-inf) is the area under the concentration-time curve extrapolated to infinity. Read a high AUC(0-inf) as high exposure. By Tmax is commonly meant the time from dosing to the highest level. For orientation: Cmax means the peak of the concentration-time curve. One may read the inhibition in vivo as the share of the control response that was lost under treatment. As usually defined, the half-life is how long it takes for the measured level to halve. The Ki is the equilibrium dissociation constant of an inhibitor or competing ligand from its target. What is called Inhibition is the percentage by which the read-out fell short of the control. Lower therefore signals a response near the control.

Active and inactive are the calls of the source.

Data set [1] in a line: Drug concentration in fasted Zucker fa/fa rat brain at 30 mg/kg, po after 3 hrs. Format: ADME, organism-based. As to conditions: read-out: Drug uptake. The arrangement: dose 30 mg/kg, route oral. The essentials:
(§1)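 Female obese Zucker fa/fa rats (n=6), fasted, single oral 30 mg/kg in 0.5% carboxymethylcellulose; blood, brain and white adipose tissue taken at 3 h. Tissues saline-washed and homogenized in Tris buffer pH 7.4; plasma and homogenates liquid-liquid extracted and assayed by LC-MS (cyano column, ammonium acetate/TFA–acetonitrile 30:70). Values mean ± SEM.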

Data set [2] can be described thus: AUC (0 to infinity) in fasted Zucker fa/fa rat at 30 mg/kg, po. In kind it is ADME, organism-based. The arrangement: time infinity, dose 30 mg/kg, route oral. As to conditions: plasma. The method, boiled down: (§2)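 Overnight-fasted female obese Zucker fa/fa rats (n=6), single 30 mg/kg oral dose as suspension in 0.5% carboxymethylcellulose sodium in water. Retro-orbital serial bleeds at 10, 20, 40 min and 1, 2, 4, 6, 8, 24, 48 h; plasma extracted liquid-liquid and quantified by LC-MS against spiked-matrix calibration with internal standard. Noncompartmental parameters computed.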

Data set [3] deals with Rattus norvegicus. Nature of the data set: Inhibition of body weight gain in Zucker fa/fa rat at 10 mg/kg, po. The arrangement: dose 10 mg/kg. Format: functional, organism-based. The method, boiled down:
(§3)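 Individually housed female obese Zucker fa/fa rats, groups of six, dosed orally daily 1 h before dark phase for 60 days; body weight recorded daily. Day 61 morning retro-orbital blood drawn and serum triglyceride measured by colorimetric kit. One-way ANOVA with Dunnett's test versus control.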

The nature of data set [4]: Tmax in fasted Zucker fa/fa rat at 30 mg/kg, po. The arrangement: dose 30 mg/kg, route oral. Format: ADME, organism-based. Conditions: in vivo. The essentials: as §2
Data set [5] is described as follows: Drug concentration in fasted Zucker fa/fa rat plasma at 30 mg/kg, po after 3 hrs. In kind it is ADME, organism-based. The arrangement: dose 30 mg/kg, route oral. The essentials:
as §1

Data set [6] is described as follows: Cmax in fasted Zucker fa/fa rat at 30 mg/kg, po. Conditions: in vivo. The arrangement: dose 30 mg/kg, route oral. In kind it is ADME, organism-based. The essentials:
as §2

In data set [7] the test system is Rattus norvegicus. As to the kind of experiment: Reduction in serum triglyceride level in Zucker fa/fa rat at 10 mg/kg, po after 60 days. Format: functional, organism-based. The arrangement: dose 10 mg/kg. The essentials:
as §3

Data set [8] can be described thus: Drug concentration in fasted Zucker fa/fa rat white adipose tissue at 30 mg/kg, po after 3 hrs. The arrangement: dose 30 mg/kg, route oral. In kind it is ADME, organism-based. Conditions: read-out: Drug uptake. The essentials: as §1
Data set [9] relates to Rattus norvegicus. As to the kind of experiment: Inhibition of sucrose intake in Zucker fa/fa rat at 10 mg/kg, po after 4 hrs. Format: functional. Conditions: for Inhibition: 10 mg/kg. The method, boiled down: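 Female Zucker fa/fa rats (10-12 weeks, 300-350 g) trained six consecutive days on 5% sucrose with food and water withdrawn; day 7 randomized (n=6), dosed orally 10 mg/kg in 0.5% carboxymethylcellulose (2 mL/kg), exposed to sucrose 1 h later for 4 h. Consumption measured; % inhibition vs vehicle control; one-way ANOVA with Dunnett's test.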

The nature of data set [10]: Half life in fasted Zucker fa/fa rat at 30 mg/kg, po. In kind it is ADME, organism-based. Also noted: dose 30 mg/kg, route oral. As to conditions: in vivo. The method, boiled down: as §2
For another data set, the target named is Cannabinoid receptor 2 (Homo sapiens, UniProt P34972). Nature of the data set: Displacement of [3H]WIN-552122 from human recombinant CB2 receptor expressed in CHOK1 cells. In kind it is cell-based, CHO-K1.
Another data set deals with Cannabinoid receptor 1 (Homo sapiens, UniProt P21554). As to the kind of experiment: biochemical. In kind it is cell-based, HEK293.
Data set [11] relates to Mus musculus. Nature of the data set: Effect on locomotor activity in Swiss albino mouse tetrad model assessed as number of squares crossed in 5 mins at 30 mg/kg po after 35 mins in presence of 1 mg/kg cannabinoid agonist WIN-55212-2 relative to control. In kind it is functional. The essentials: (§4)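 Female Swiss albino mice (10-12 weeks, 25-30 g), n=6, dosed orally in 0.5% carboxymethylcellulose (10 mL/kg); 1 h later WIN-55212-2 1 mg/kg iv in 0.01% Tween 80/5% DMSO saline. From 30 min on: rectal temperature before and after treatment; hot plate 55 °C, %MPE, 30 s cutoff; ring-test immobility over 5 min; open-field squares crossed in 5 min at 35 min. Compared with WIN-treated controls.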

The test system of data set [12] is Mus musculus. As to the kind of experiment: Analgesic activity in Swiss albino mouse tetrad model at 10 mg/kg po by hot plate test in presence of 1 mg/kg cannabinoid agonist WIN-55212-2 relative to control. In kind it is functional. The method, boiled down:
as §4
On the technique in general: In hot-plate and tail-flick tests a longer latency is read as antinociception.

The test system of data set [13] is Mus musculus. As to the kind of experiment: Effect on change in body temperature in Swiss albino mouse tetrad model at 3 mg/kg po in presence of 1 mg/kg cannabinoid agonist WIN-55212-2 relative to control. Format: functional. The essentials:
as §4

Data set [14] deals with Mus musculus. As to the kind of experiment: Effect on change in body temperature in Swiss albino mouse tetrad model at 1 mg/kg po in presence of 1 mg/kg cannabinoid agonist WIN-55212-2 relative to control. In kind it is functional. The method, boiled down:
as §4

The subject of data set [15] is Mus musculus. As to the kind of experiment: Effect on locomotor activity in Swiss albino mouse tetrad model assessed as number of squares crossed in 5 mins at 10 mg/kg po after 35 mins in presence of 1 mg/kg cannabinoid agonist WIN-55212-2 relative to control. Format: functional. The essentials: as §4
Data set [16] deals with Mus musculus. As to the kind of experiment: Effect on locomotor activity in Swiss albino mouse tetrad model assessed as number of squares crossed in 5 mins at 3 mg/kg po after 35 mins in presence of 1 mg/kg cannabinoid agonist WIN-55212-2 relative to control. In kind it is functional. The essentials: as §4
Data set [17] has as its system Mus musculus. Nature of the data set: Effect on catalepsy in Swiss albino mouse tetrad model assessed as immobility for 5 mins at 30 mg/kg po after 30 mins by ring test in presence of 1 mg/kg cannabinoid agonist WIN-55212-2 relative to control. Format: functional. The method, boiled down: as §4
Data set [18] relates to Mus musculus. As to the kind of experiment: Effect on catalepsy in Swiss albino mouse tetrad model assessed as immobility for 5 mins at 1 mg/kg po after 30 mins by ring test in presence of 1 mg/kg cannabinoid agonist WIN-55212-2 relative to control. Format: functional. The essentials:
as §4

The test system of data set [19] is Mus musculus. As to the kind of experiment: Effect on change in body temperature in Swiss albino mouse tetrad model at 30 mg/kg po in presence of 1 mg/kg cannabinoid agonist WIN-55212-2 relative to control. Format: functional. The method, boiled down:
as §4

For data set [20], the system named is Mus musculus. Nature of the data set: Analgesic activity in Swiss albino mouse tetrad model at 3 mg/kg po by hot plate test in presence of 1 mg/kg cannabinoid agonist WIN-55212-2 relative to control. Format: functional. The essentials:
as §4

The subject of data set [21] is Mus musculus. Nature of the data set: Effect on change in body temperature in Swiss albino mouse tetrad model at 10 mg/kg po in presence of 1 mg/kg cannabinoid agonist WIN-55212-2 relative to control. Format: functional. The method, boiled down: as §4
For data set [22], the system named is Mus musculus. As to the kind of experiment: Effect on catalepsy in Swiss albino mouse tetrad model assessed as immobility for 5 mins at 10 mg/kg po after 30 mins by ring test in presence of 1 mg/kg cannabinoid agonist WIN-55212-2 relative to control. Format: functional. The essentials: as §4
Data set [23] concerns Mus musculus. As to the kind of experiment: Analgesic activity in Swiss albino mouse tetrad model at 30 mg/kg po by hot plate test in presence of 1 mg/kg cannabinoid agonist WIN-55212-2 relative to control. Format: functional. The essentials:
as §4

Data set [24] relates to Mus musculus. Nature of the data set: Analgesic activity in Swiss albino mouse tetrad model at 1 mg/kg po by hot plate test in presence of 1 mg/kg cannabinoid agonist WIN-55212-2 relative to control. In kind it is functional. The essentials:
as §4

Data set [25] has as its system Mus musculus. Nature of the data set: Effect on catalepsy in Swiss albino mouse tetrad model assessed as immobility for 5 mins at 3 mg/kg po after 30 mins by ring test in presence of 1 mg/kg cannabinoid agonist WIN-55212-2 relative to control. Format: functional. The method, boiled down: as §4
Data set [26] relates to Mus musculus. Nature of the data set: Effect on locomotor activity in Swiss albino mouse tetrad model assessed as number of squares crossed in 5 mins at 1 mg/kg po after 35 mins in presence of 1 mg/kg cannabinoid agonist WIN-55212-2 relative to control. Format: functional. The method, boiled down:
as §4

Cannabinoid receptor 2, sequence (P34972 whole entry): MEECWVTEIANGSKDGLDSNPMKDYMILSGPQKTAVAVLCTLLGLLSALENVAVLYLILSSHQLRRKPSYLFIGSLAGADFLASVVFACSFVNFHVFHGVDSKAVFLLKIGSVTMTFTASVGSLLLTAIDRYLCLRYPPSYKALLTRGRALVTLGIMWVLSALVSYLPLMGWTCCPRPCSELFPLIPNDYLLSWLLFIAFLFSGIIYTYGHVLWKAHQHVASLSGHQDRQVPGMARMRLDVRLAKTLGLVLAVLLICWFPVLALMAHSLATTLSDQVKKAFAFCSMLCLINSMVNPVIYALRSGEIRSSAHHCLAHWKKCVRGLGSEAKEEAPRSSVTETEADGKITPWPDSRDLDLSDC
Cannabinoid receptor 1, sequence (P21554 whole entry): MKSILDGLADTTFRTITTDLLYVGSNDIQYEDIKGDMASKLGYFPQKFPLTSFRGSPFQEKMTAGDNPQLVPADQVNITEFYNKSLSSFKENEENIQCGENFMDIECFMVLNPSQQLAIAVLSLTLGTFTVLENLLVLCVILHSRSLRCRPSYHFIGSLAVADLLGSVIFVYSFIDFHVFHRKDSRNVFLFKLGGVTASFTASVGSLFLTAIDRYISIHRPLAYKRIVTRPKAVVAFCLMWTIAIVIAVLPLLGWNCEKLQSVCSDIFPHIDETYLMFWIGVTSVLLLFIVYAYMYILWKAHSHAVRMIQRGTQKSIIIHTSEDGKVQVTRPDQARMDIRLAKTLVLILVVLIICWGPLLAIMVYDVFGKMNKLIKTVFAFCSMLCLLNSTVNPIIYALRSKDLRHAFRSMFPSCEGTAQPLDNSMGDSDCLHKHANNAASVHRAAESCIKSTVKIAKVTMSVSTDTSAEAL

With `Cc1c(C(=O)NN2CCCCC2)nn(-c2ccc(Cl)cc2Cl)c1-c1ccc(Cl)cc1` [RIMONABANT], the concentration at 3 h in data set [1] was 450 ng/g; in data set [5] it was 0.4 µg/mL; in [8], 4250 ng/g. The same compound showed an area under the curve AUC(0-inf) in data set [2] of 41.2 µg·h/mL. Besides, the result in the data set on Rattus norvegicus [3] and in the data set with Rattus norvegicus [7] was Active. The Tmax in [4] was 2.6 h. This compound also registered a Cmax in data set [6] of 1.92 µg/mL. Further, 10 mg/kg produced 36.7% inhibition in vivo in the data set on Rattus norvegicus [9] (Rattus norvegicus, Zucker, po, 4 h). This compound also gave a half-life in data set [10] of 26.6 h.
For the compound `O=C(NN1CCOCC1)C1=NN(c2ccc(Cl)cc2Cl)C(c2ccc(Cl)cc2)C1.O=S(=O)(O)O` (single isomer, unassigned; 28), the values for the Ki at Cannabinoid receptor 2 and on Cannabinoid receptor 1 were 26.4 µM and 0.475 µM, respectively. The compound also registered an Inhibition in the data set on Rattus norvegicus [9] of 15.4%.
For the compound `O=C(NN1CCOCC1)C1=NN(c2ccc(Cl)cc2Cl)C(c2ccc(Cl)cc2)C1.O=S(=O)(O)O` (single isomer, unassigned; 30), the Activity with Mus musculus [11] is 25; in the data set with Mus musculus [13] it was -2.1 °C; in the data set with Mus musculus [14] it was -4.24 °C; in the data set on Mus musculus [15], 13.25; in the data set with Mus musculus [16] it was 3; in the data set with Mus musculus [17] it was 18.23%. Besides, the Activity in the data set on Mus musculus [18] is 85.2%; with Mus musculus [19], 0.15 °C; with Mus musculus [21] it was -0.15 °C; in the data set with Mus musculus [22] it was 14.2%; in the data set on Mus musculus [25], 33.75%; in the data set with Mus musculus [26], 0.4. Further, the MPE was -0.15% in the data set with Mus musculus [12], 12% with Mus musculus [20], 11.5% in the data set on Mus musculus [23] and 24% with Mus musculus [24]. The concentration at 3 h is 4860 ng/g in [1], 1.4 µg/mL in data set [5] and 6310 ng/g in data set [8]. Besides, the AUC(0-inf) in [2] is 10 µg·h/mL. For the same compound, the Tmax in [4] was determined as 3.7 h. Further, the results for the Ki at Cannabinoid receptor 2 and on Cannabinoid receptor 1 were 24.5 µM and 0.15 µM, respectively. Besides, the Cmax in data set [6] was 0.51 µg/mL. The same compound displayed an Inhibition in the data set on Rattus norvegicus [9] of 58.6%. In data set [10], the half-life was 17.6 h.
Take `O=C(NN1CCOCC1)C1=NN(c2ccc(Cl)cc2Cl)C(c2ccc(Cl)cc2)C1.O=S(=O)(O)O` (racemic; form 2): the Ki on Cannabinoid receptor 2 turned out to be 21.7 µM; at Cannabinoid receptor 1, 0.334 µM. This compound also returned an Inhibition with Rattus norvegicus [9] of 36.4%.
